Measurements published in ChEMBL document CHEMBL1250484, “Synthesis and antioxidant activity of quinolinobenzothiazinones” (2010).

Columns and labels:
Mus musculus [1] = organism: Mus musculus; assay: Antioxidant activity in Swiss albino mouse assessed as lipid peroxidation level measured per mg of tissue after 7 days; assay type: functional, organism-based
Method in brief: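 Male random-bred Swiss albino mice (24 ± 2 g) dosed orally once daily for 7 days with compound in 0.1 ml double-distilled water; controls water only. Liver perfused with cold 0.9% NaCl, homogenized 10% w/v in tris-KCl pH 7.4. TBARS: sample with tris-KCl, 30% TCA, 52 mM TBA, 25 min at 80 °C, centrifuged; supernatant read at 531.8 nm, expressed as malondialdehyde per mg protein.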

Mus musculus [2] = organism: Mus musculus; assay: Antioxidant activity in Swiss albino mouse assessed as reduced glutathione level measured per mg of tissue after 7 days; assay type: functional
Method in brief: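 Male Swiss albino mice (24 ± 2 g) given compound orally in 0.1 ml double-distilled water daily for 7 days; controls got water. Perfused liver homogenized 10% w/v in tris-KCl pH 7.4, precipitated with 25% TCA, centrifuged. 0.1 ml supernatant mixed with 2 ml 0.6 mM DTNB and 0.9 ml […] pH 8.0; absorbance at 412 nm for GSH.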

[3] = system: Radical scavenging activity; assay: Antioxidant activity assessed as DPPH radical scavenging activity at 1 mg/ml; assay type: functional
Method in brief: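 Compound stock 1 mg/ml in methanol; 50 µl added to 5 ml 0.004% methanolic DPPH. Incubated 30 min in dark at room temperature, absorbance at 517 nm against blank. Percent inhibition calculated by formula; triplicate.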

[4] = Antioxidant activity assessed as ABTS radical scavenging activity after 1 min; assay type: functional
Method in brief: (§1)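 ABTS radical cation made from 7 mM ABTS in deionized water plus potassium persulphate (2.45 mM), kept dark at room temperature 12–16 h, then diluted with ethanol to A734 0.700 ± 0.020. 1 ml of this added to 10 µl compound; absorbance at 734 nm read at 30 °C at 1–6 min after mixing. Triplicate determinations.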

[5] = Antioxidant activity assessed as ABTS radical scavenging activity after 2 mins; assay type: functional; method in brief: as §1
[6] = Antioxidant activity assessed as ABTS radical scavenging activity after 4 mins; assay type: functional; method in brief: as §1
[7] = Antioxidant activity assessed as ABTS radical scavenging activity after 6 mins; assay type: functional; method in brief: as §1

SMILES	Activity (Mus musculus [1]) [nmol]	Activity (Mus musculus [2]) [nmol]	inhibition [3] [%]	deltaA [4]	deltaA [5]	deltaA [6]	deltaA [7]
COc1cccc2c1Nc1c(c(=O)[nH]c3c(OC)cccc13)S2	6.81	4.8	54.3	0.055	0.052	0.052	0.052
Cc1cccc2c1Nc1c(c(=O)[nH]c3c(C)cccc13)S2	6.72	4.51	2.71	0.62	0.61	0.61	0.61
Cc1ccc2[nH]c(=O)c3c(c2c1)Nc1c(C)cccc1S3	6.69	4.5	8.33	0.56	0.52	0.52	0.52
COc1cccc2c3c(c(=O)[nH]c12)Sc1cc(Br)ccc1N3	6.51	5.01	53.8	0.141	0.098	0.098	0.095
Cc1ccc2[nH]c(=O)c3c(c2c1)Nc1c(cccc1C(F)(F)F)S3	6.53	4.9	22.4	0.328	0.318	0.318	0.318
Cc1ccc2[nH]c(=O)c3c(c2c1)Nc1ccc(Br)cc1S3	6.42	5	13.7	0.412	0.406	0.406	0.406
